Data taken from ChEMBL document CHEMBL3877244, “Synthesis and biological evaluation of new aryl-alkyl(alkenyl)-4-benzylpiperidines, novel Sigma Receptor (SR) modulators, as potential anticancer-agents” (Eur J Med Chem, 2016).
Activity calls are given as the source filed them. No cut-off for these calls is given here.

How the values were obtained:
[1] = Displacement of [3H]-DTG from sigma 2 receptor in rat liver after 120 mins by scintillation counting analysis
Summary of the method: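 Rat liver homogenate (150 µg) incubated 120 min at room temperature with 3 nM [³H]-DTG in 50 mM Tris-HCl pH 8.0. (+)-Pentazocine 100 nM masked S1R; haloperidol 10 µM defined nonspecific binding. Ki by Cheng–Prusoff from IC50.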

[2] = Cytotoxicity against human Paca3 cells assessed as decrease in cell viability under starvation condition after 24 hrs by MTS assay; assay type: functional, cell-based; settings: Paca3, 24 h
Summary of the method: (§1)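 Cells starved 24 h in low-glucose medium without FCS, then treated 24 h with compound in serum-free conditions. MTS read-out, OD 490 nm, expressed as percent of untreated control. IC50 read graphically from the dose-response plot. Three independent experiments in octuplicate.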

[3] = Cytotoxicity against human Capan2 cells assessed as reduction in cell viability after 24 hrs in presence of 10% fetal calf serum by MTS assay; assay type: functional, cell-based; settings: Capan-2, 24 h
Summary of the method: (§2)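 Cells in exponential growth, 3×10^3 per well, in medium with 10% FCS. Capan-2, PaCa3, MDA-MB 231, SUM 159 and PC3 were grown in DMEM/Ham's F12 with glutamine 2 mM and insulin 10 µg/ml. U87 was grown in EMEM and LNCaP in RPMI, each with glutamine. Compound 0.1–100 µM, continuous exposure (24 h; 48 h for the 48 h lines). MTS, OD 490 nm. IC50 read graphically. Three independent experiments in octuplicate.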

[4] = system: Capan-2; assay: Cytotoxicity against human Capan2 cells assessed as reduction in cell viability after 48 hrs in presence of 10% fetal calf serum by MTS assay; assay type: functional, cell-based; summary of the method: as §2
[5] = Cytotoxicity against human SUM159 cells assessed as reduction in cell viability after 24 hrs in presence of 10% fetal calf serum by MTS assay; assay type: functional, cell-based; settings: SUM-159-PT; summary of the method: as §2
[6] = Cytotoxicity against human MDA-MB-231 cells assessed as reduction in cell viability after 24 hrs in presence of 10% fetal calf serum by MTS assay; assay type: functional, cell-based; settings: MDA-MB-231, 24 h; summary of the method: as §2
[7] = Cytotoxicity against human U87 cells assessed as reduction in cell viability after 24 hrs in presence of 10% fetal calf serum by MTS assay; assay type: functional, cell-based, U-87MG ATCC; settings: U-87 MG; summary of the method: as §2
[8] = Cytotoxicity against human U87 cells assessed as reduction in cell viability after 24 hrs in absence of 10% fetal calf serum by MTS assay; assay type: functional, cell-based, U-87MG ATCC; settings: U-87 MG; summary of the method: as §1
[9] = Cytotoxicity against human Capan2 cells assessed as reduction in cell viability after 24 hrs in absence of 10% fetal calf serum by MTS assay; assay type: functional, cell-based; settings: Capan-2, 24 h; summary of the method: as §1
[10] = Cytotoxicity against human LNCAP cells assessed as reduction in cell viability after 24 hrs in absence of 10% fetal calf serum by MTS assay; assay type: functional, cell-based; summary of the method: as §1
[11] = system: Paca3; assay: Induction of apoptosis in human Paca3 cells at 25 uM after 24 hrs in presence of 10% fetal calf serum by TUNEL assay; assay type: functional, cell-based
Summary of the method: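 PaCa3 cells in serum medium, exposed 24 h (10, 25, 50 μM tested). Cells fixed in 1% formaldehyde, held in 70% ethanol, permeabilized with 0.1% Triton X-100. TdT/FITC-dUTP labelling 90 min at 37 °C, then propidium iodide 2.5 μg/ml with RNase. Percent apoptotic cells by flow cytometry.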

[12] = Induction of apoptosis in human Paca3 cells assessed as early apoptotic cells in presence of 10% fetal calf serum at 25 uM after 24 hrs by annexin V-FITC/propidium iodide staining-based flow cytometry (reference value: 5.6 +/- 0.3%); assay type: functional
[13] = Induction of apoptosis in human Paca3 cells assessed as late apoptotic cells in presence of 10% fetal calf serum at 25 uM after 24 hrs by annexin V-FITC/propidium iodide staining-based flow cytometry (reference value: 4 +/- 0.8%); assay type: functional
[14] = Induction of apoptosis in human Paca3 cells assessed as early apoptotic cells in absence of 10% fetal calf serum at 10 uM after 24 hrs by annexin V-FITC/propidium iodide staining-based flow cytometry (reference value: 3.5 +/- 0.7%); assay type: functional
[15] = Induction of apoptosis in human Paca3 cells assessed as late apoptotic cells in absence of 10% fetal calf serum at 10 uM after 24 hrs by annexin V-FITC/propidium iodide staining-based flow cytometry (reference value: 4.6 +/- 0.5%); assay type: functional
[16] = molecular target: Sigma non-opioid intracellular receptor 1 (Rattus norvegicus) (UniProt Q9R0C9); assay: Antagonist activity at sigma 1 receptor in rat PC12 cells assessed as inhibition of NGF-induced neurite outgrowth at 2.5 to 10 uM after 96 hrs; assay type: cell-based; settings: PC-12
Chain of Sigma non-opioid intracellular receptor 1 (Rattus norvegicus) (Q9R0C9 whole entry): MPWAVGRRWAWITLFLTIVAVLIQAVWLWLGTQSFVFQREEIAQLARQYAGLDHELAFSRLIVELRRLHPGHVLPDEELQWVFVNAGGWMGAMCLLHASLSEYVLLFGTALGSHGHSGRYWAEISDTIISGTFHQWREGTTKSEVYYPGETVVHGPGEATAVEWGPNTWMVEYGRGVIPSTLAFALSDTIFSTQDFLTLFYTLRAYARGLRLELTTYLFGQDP
Summary of the method: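 PC12 cells grown in RPMI 1640 with 10% heat-inactivated horse serum and 5% FBS. Differentiation ran in medium with 0.5% serum plus NGF 2.5 ng/ml, with compound at 0–10 μM for 96 h. Neurite outgrowth was scored. Data are mean±sem of at least 5 experiments, each in triplicate.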

[17] = molecular target: Sigma non-opioid intracellular receptor 1 (Rattus norvegicus) (UniProt Q9R0C9); assay: Antagonist activity at sigma 1 receptor in rat PC12 cells assessed as inhibition of PRE-084-mediated NGF-induced neurite outgrowth at 0.25 to 2.5 uM after 96 hrs; assay type: cell-based; settings: PC-12
Summary of the method: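 PC12 cells in differentiation medium with NGF 2.5 ng/ml. The S1R agonist PRE-084 (5, 10, 25 μM; 10 mM stock in apyrogenic water) was given alone or with compound at 0.25 or 2.5 μM. NGF-induced neurite outgrowth was scored. Data are mean±sem of at least 5 experiments, each in triplicate.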

[18] = system: SUM-159-PT; assay: Cytotoxicity against human SUM159 cells assessed as reduction in cell viability after 48 hrs in presence of 10% fetal calf serum by MTS assay; assay type: functional, cell-based; summary of the method: as §2
[19] = system: U-87MG ATCC; assay: Cytotoxicity against human U87 cells assessed as reduction in cell viability after 48 hrs in presence of 10% fetal calf serum by MTS assay; assay type: functional, cell-based; summary of the method: as §2
[20] = system: LNCaP; assay: Cytotoxicity against human LNCAP cells assessed as reduction in cell viability after 48 hrs in presence of 10% fetal calf serum by MTS assay; assay type: functional, cell-based; summary of the method: as §2
[21] = system: PC-3; assay: Cytotoxicity against human PC3 cells assessed as reduction in cell viability after 48 hrs in presence of 10% fetal calf serum by MTS assay; assay type: functional, cell-based; summary of the method: as §2
[22] = Induction of apoptosis in human Paca3 cells assessed as viable cells in presence of 10% fetal calf serum at 25 uM after 24 hrs by annexin V-FITC/propidium iodide staining-based flow cytometry (reference value: 89.9 +/- 0.1%); assay type: functional
[23] = Induction of apoptosis in human Paca3 cells assessed as necrotic cells in absence of 10% fetal calf serum at 10 uM after 24 hrs by annexin V-FITC/propidium iodide staining-based flow cytometry (reference value: 0.8 +/- 0.6%); assay type: functional
[24] = Induction of apoptosis in human Paca3 cells assessed as viable cells in absence of 10% fetal calf serum at 10 uM after 24 hrs by annexin V-FITC/propidium iodide staining-based flow cytometry (reference value: 91.1 +/- 0.7%); assay type: functional
[25] = system: Paca3; assay: Induction of apoptosis in human Paca3 cells assessed as cleaved form of caspase 3 at 10 uM after 24 hrs in absence of 10% fetal calf serum by Western blot analysis; assay type: functional, cell-based
Summary of the method: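 PaCa3 cells starved 24 h without FCS, then exposed to 10 μM. Cleaved caspase 3 detected by western blot. Membranes blocked with 5% milk in T-TBS, primary antibody overnight at 4 °C, then secondary antibody, chemiluminescent detection.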

C/C(=C\CN1CCC(Cc2ccccc2)CC1)c1ccc2ccccc2c1
Ki [1]: 0.022 µM | IC50 [2]: 7 µM | IC50 [3]: 52.6 µM | Activity [4]: Active | IC50 [5]: 58.3 µM | IC50 [6]: 64.9 µM | IC50 [7]: 60.6 µM | IC50 [8]: 10.5 µM | IC50 [9]: 9.61 µM | IC50 [10]: 9.58 µM | Activity [11]: Active | Activity [12]: 43.1% | Activity [13]: 34.1% | Activity [14]: 10.9% | Activity [15]: 17.2% | inhibition [16]: Active | inhibition [17]: Active | Activity [18]: Active | Activity [19]: Active | Activity [20]: Active | Activity [21]: Active | Activity [22]: 22.4% | Activity [23]: 0.3% | Activity [24]: 71.6% | Activity [25]: Active
